Test: Toxicity liver stage against HepG2, at 10uM
Format: cell-based
Design: test concentration 10 uM, cell line HepG2-A16-CD81EGFP
Details: human, HepG2-A16-CD81EGFP cells; read-out: INHIBITION
Method in brief: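 Uninfected HepG2-A16-CD81EGFP cells, 3 × 10^3 per well, 1536-well, plated on prespotted compound at 10 μM final, parasite-free screening media added to match infected plates; puromycin 10 μM positive, DMSO 0.5% negative; run in parallel with 48 h PbLuc assay at 37 °C, 5% CO2; viability by CellTiter-Glo luminescence, normalized to controls.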

In order of rising cytotoxicity at 10 µM:
1. Cn1cc(C(=O)N2CC[C@@]3(O)CCN(C(=O)C4CCCC4)C[C@H]3C2)cn1  -138%
2. Cc1nc(CN2CCC(C(=O)O)(n3ccc(C(C)C)n3)CC2)co1  -125%
3. Clc1snnc1CN1CCCC1Cn1cccn1 (stereo unspecified)  -17.9%
4. O=S(=O)(Cc1c(F)cccc1Cl)NCCCN1CCCCCC1  -10%
5. CCN(Cc1ccc2c(c1)OCO2)C(=O)c1cccnc1O  -9.51%
6. CCc1nc(C(=O)N2CCOCC2)nn1-c1ccccc1Cl  -9.29%
7. CCCOC(=O)N1CCC(c2nnc(Cn3cccn3)n2C2CC2)CC1  -8.52%
8. CC(=O)N1CCC(NC(=O)N(C)Cc2c(C)noc2C)CC1  -6.33%
9. CN1CCC(CNC(=O)c2cccc(CN3CCCCCC3)c2)C1 (stereo unspecified)  -5.39%
10. COCC1N(C(=O)c2ccc3c(c2)OCCCO3)C2CCC1(O)CC2 (stereo unspecified)  -5.3%
11. Cn1cncc1C(=O)N1CCCC(c2ccn[nH]2)C1 (stereo unspecified)  -4.78%
12. Cc1ccsc1CNCC1CCCN1c1cccnn1 (stereo unspecified)  -4.48%
13. CCCc1nnc(N(C)CC2CCCN(CC)C2)o1 (stereo unspecified)  -4.1%
14. O=C(NCCOc1ncc(Cl)cc1Cl)c1ccncc1F  -3.78%
15. CN(C)c1ncccc1CNC(=O)NCc1ccco1  -3.26%
16. Cc1nc(CN(C)C2CCN(Cc3ccc(Cl)s3)C2)no1 (stereo unspecified)  -2.84%
17. CCc1nc(N)sc1C(=O)N1CCC(c2cc(O)nc(C)n2)CC1  -2.56%
18. COCCN1CC(C(=O)N(C)Cc2cc(-c3cccnc3)no2)CC1=O (stereo unspecified)  -1.99%
19. COc1ccc(OC)c(C(=O)N(C)Cc2nnc3ccccn23)c1  -0.972%
20. Fc1ccc(CNc2ccccc2Cn2cncn2)cc1  -0.719%
21. CCn1c(=O)[nH]c2cn(-c3cccc(Cl)c3)c(=O)n21  0.0452%
22. COc1ccc(CNC(=O)NC2CCN(CC(F)F)CC2)cc1C  1.11%
23. Cc1nonc1CNC(=O)C(C)Oc1cccc(F)c1 (stereo unspecified)  1.22%
24. COCCCNS(=O)(=O)c1ccc2c(c1)NC(=O)C(C)O2 (stereo unspecified)  1.52%
25. O=C(Cn1nc(-c2ccc(F)cc2)oc1=O)NCC1CCCO1 (stereo unspecified)  1.62%
26. Cc1nn(C)c2c(N3CCN(C(=O)C4CCC4)CC3)ncnc12  1.78%
27. COc1c(CNC2CCCOc3ccccc32)c(C)nn1C (stereo unspecified)  1.86%
28. Cc1cccc(CNC(=O)Nc2ccc3c(c2)CCCC(=O)N3)c1  2.33%
29. NC1(c2nc(-c3cccs3)cc(=O)[nH]2)CCCC1  4.19%
30. CN(C)Cc1nn(C)c2c1CN(C(=O)Nc1cccc(F)c1)C2  4.23%
31. CCc1nc(-c2ccc(C(=O)N3CCC4(CC3)OCCO4)cc2)no1  4.32%
32. CC(c1cncs1)N(C)Cc1ccc(CCC(C)(C)O)cc1 (stereo unspecified)  4.68%
33. CC(=O)c1cccc(NC(=O)NCCOCC2CC2)c1  5.11%
34. CCc1n[nH]c(C2CN(C(=O)c3ccc(NC4CC4)nc3)CCO2)n1 (stereo unspecified)  5.77%
35. O=C(CC1CCCN1S(=O)(=O)N1CCCCC1)c1cccs1 (stereo unspecified)  6.31%
36. O=C1Nc2ccccc2CC12CCN(CCO)C2 (stereo unspecified)  6.62%
37. CC(C(=O)N1CCN(c2ccccc2)CC1)n1cc(Br)cn1 (stereo unspecified)  7.47%
38. CC(C)CN1CCN(Cc2nc3c(s2)CCCC3)[C@H]2CS(=O)(=O)C[C@H]21  8.19%
39. CCS(=O)(=O)CC(C)N(C)C(=O)NCCc1cccc(F)c1F (stereo unspecified)  8.28%
40. CN1CCOC(C(=O)Nc2nc(-c3ccccc3F)n[nH]2)C1 (stereo unspecified)  8.65%
41. CN(CCn1ccnc1-c1ccccn1)S(C)(=O)=O  12%
42. Cc1nnc(N2C[C@@H](OCC3CCCC3)[C@H]3OCCC[C@H]32)s1  14.3%
43. O=S(=O)(CCN1CCN(c2ccccc2O)CC1)c1ccc(Cl)cc1  14.4%
44. COc1cccc(-n2cc(CN(C)C(=O)c3cc[nH]n3)cn2)c1  16.3%
45. Cc1nc(C2CCCN2C(=O)CNS(C)(=O)=O)no1 (stereo unspecified)  17.1%
46. O=C1CO[C@H](c2ccc(NS(=O)(=O)Cc3ccccc3)cc2)[C@@H](CO)N1  40.8%
